Assay [1] can be described thus: Effect on S-Adenosyl-methionine decarboxylase (AdoMetDC) activity in L1210 cells at 1 uM for 6 hr.
For assay [2], the system named is L1210. As to the kind of experiment: Effect on Putrescine (PUT) levels after 48 hr treatment at 150 uM in L1210 cells. In kind it is functional, Mus musculus.
Assay [3] deals with L1210. As to the kind of experiment: Cellular concentration expressed in L1210 cells. It counts as functional, Mus musculus.
The subject of assay [4] is L1210. As to the kind of experiment: Effect on spermine (SPM) levels after 48 h treatment at 150 uM in L1210 cells. It counts as functional, Mus musculus.
The subject of assay [5] is L1210. As to the kind of experiment: Effect on spermidine (SPD) levels after 48 hr treatment at 150 uM in L1210 cells. In kind it is functional, Mus musculus.
The target of assay [6] is Spermidine/spermine N(1)-acetyltransferase (SAT) (Mus musculus) (UniProt Q6P8J2+P48026). As to the kind of experiment: Effect on Spermidine/spermine N1-acetyl transferase (SSAT) activity in L1210 cells at 10 uM for 48h. In kind it is functional, cell-based.
Assay [7] deals with L1210. As to the kind of experiment: Inhibitory activity against L1210 cell growth for 96h. In kind it is functional, cell-based. The note with it: Mus musculus, L1210, 96 h. In outline: (§1)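 Murine leukemia L1210 cells grown with nine extracellular drug concentrations (0, 0.03, 0.1, 0.3, 1.0, 3, 10, 30, 100 µM); IC50 estimated from growth curves at 48 or 96 h; mean of at least two experiments.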

The subject of assay [8] is L1210. As to the kind of experiment: Effect on Putrescine (PUT) levels after 48 hr treatment at 500 uM in L1210 cells. It counts as functional, Mus musculus.
Assay [9] has as its target T1, Ornithine decarboxylase (Mus musculus) (UniProt P00860).
T1 sequence (whole entry): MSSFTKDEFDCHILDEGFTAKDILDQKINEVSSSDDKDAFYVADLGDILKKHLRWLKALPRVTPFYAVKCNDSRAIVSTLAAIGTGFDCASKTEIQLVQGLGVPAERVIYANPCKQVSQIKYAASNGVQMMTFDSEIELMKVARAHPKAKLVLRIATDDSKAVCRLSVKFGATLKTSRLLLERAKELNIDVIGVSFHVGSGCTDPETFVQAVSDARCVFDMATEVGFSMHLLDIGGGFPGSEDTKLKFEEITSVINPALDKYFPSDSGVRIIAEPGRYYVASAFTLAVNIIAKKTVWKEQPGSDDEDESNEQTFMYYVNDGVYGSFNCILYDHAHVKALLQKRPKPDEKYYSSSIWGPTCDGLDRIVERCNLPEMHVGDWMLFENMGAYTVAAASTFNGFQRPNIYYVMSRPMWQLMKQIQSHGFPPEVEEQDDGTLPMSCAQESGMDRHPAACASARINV
Description: Effect on Ornithine Decarboxylase (ODC) activity in L1210 cells at 1 uM for 4 hr. It counts as functional, cell-based.

In assay [10] the test system is L1210. Description: Effect on spermidine (SPD) levels after 48 hr treatment at 500 uM in L1210 cells. It counts as functional, Mus musculus.
Assay [11] deals with L1210. Description: Effect on spermine (SPM) levels after 48 hr treatment at 500 uM in L1210 cells. It counts as functional, Mus musculus.
Assay [12] concerns L1210. As to the kind of experiment: Effect on spermine (SPM) levels after 48 hr treatment at 50 uM in L1210 cells. It counts as functional, Mus musculus.
Assay [13] has as its system L1210. As to the kind of experiment: Inhibitory activity against L1210 cell growth for 48 hr. In kind it is functional, cell-based. The settings on record: Mus musculus, L1210, 48 h. In short, it runs like this: as §1
For assay [14], the system named is L1210. As to the kind of experiment: Effect on spermidine (SPD) levels after 48 hr treatment at 50 uM in L1210 cells. In kind it is functional, Mus musculus.
The subject of assay [15] is L1210. Description: Ability to inhibit [3H]SPD transport by L1210 cells. In kind it is functional, cell-based, Mus musculus. In short, it runs like this:
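Ki from analogue inhibition of [3H]spermidine transport into murine leukemia L1210 cells, analysed as substrate-competitive inhibition; mean of at least two or three experiments.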

Assay [16] concerns L1210. As to the kind of experiment: Effect on Putrescine (PUT) levels after 48 h treatment at 50 uM in L1210 cells. In kind it is functional, Mus musculus.

Sequence of Spermidine/spermine N(1)-acetyltransferase (SAT) (Mus musculus) (P48026 whole entry, looked up): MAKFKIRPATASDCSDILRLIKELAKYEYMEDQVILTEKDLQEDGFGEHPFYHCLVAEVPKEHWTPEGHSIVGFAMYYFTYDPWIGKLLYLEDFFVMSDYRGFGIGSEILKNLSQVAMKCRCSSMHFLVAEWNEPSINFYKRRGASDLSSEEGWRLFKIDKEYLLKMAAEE
Sequence of Spermidine/spermine N(1)-acetyltransferase (SAT) (Mus musculus) (Q6P8J2 whole entry, looked up): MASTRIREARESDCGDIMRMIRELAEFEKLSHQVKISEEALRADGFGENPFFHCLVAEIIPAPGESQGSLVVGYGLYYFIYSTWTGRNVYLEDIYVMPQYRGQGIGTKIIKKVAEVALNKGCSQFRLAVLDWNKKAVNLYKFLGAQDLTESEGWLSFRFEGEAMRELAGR

As for `CCNCCCNCCCCNCCCNCC` [BIS(ETHYL)SPERMINE], the Activity was 28% in assay [1], 0 in the assay on L1210 [2], 22 in the assay with L1210 [4] and 0 in the assay on L1210 [5]. In the assay on L1210 [3], the Cellular concentration was 1.78 nmol/10^6 cells.

`FC(F)(F)CNCCCNCCCCNCCCNCC(F)(F)F`: the Activity is 97% in [6]; 100% in assay [1]; 87 with L1210 [8]; 100% in assay [9]; 94 in the assay with L1210 [10]; 116 in the assay with L1210 [11]. Besides, in the assay with L1210 [7], the 50% inhibitory concentration (IC50) (usually the concentration that inhibits the measured activity by half) was greater than 100 µM. The molecule also returned a Cellular concentration in the assay with L1210 [3] of less than 0.02 nmol/10^6 cells.

Turning to `CCNCCCNCCC(N)CNCCCNCC` (stereo not drawn), the Activity stood at 32 in the assay with L1210 [12]; 667% in [6]; 58% in assay [1]; 7 in the assay with L1210 [14]; 16% in assay [9]; 26 in the assay with L1210 [16]. Further, the half-maximal inhibitory concentration (IC50) in the assay with L1210 [13] was determined as 8 µM; with L1210 [7] it was 0.4 µM. For the same molecule, the Ki (in general, a dissociation constant, usually derived from enzyme kinetics or from competition with a known ligand) with L1210 [15] stood at 33.7 µM. The Cellular concentration in the assay on L1210 [3] was 3.1 nmol/10^6 cells.

For the origin of these results see ChEMBL document CHEMBL1143619, “Synthesis and biological evaluation of aminopolyamines” (J Med Chem, 2005).
